# Compound activity: PubChem BioAssay, Sanford-Burnham Center for Chemical Genomics
# SUMO1-SIM PPI: SUMO1-SIM interaction modulation; P63165; SUMO1 binding to a labelled peptide, TR-FRET, 1 h; inhibition, % at 20 µM; 360,000 tested, 0.33% active; in the data active = inhibition above about 37%
# Target sequence (P63165 whole entry, looked up): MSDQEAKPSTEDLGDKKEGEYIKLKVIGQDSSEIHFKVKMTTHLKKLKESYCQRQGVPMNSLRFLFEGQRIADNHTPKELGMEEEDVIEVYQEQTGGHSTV
# DNMT1 block: DNMT1 (human) enzyme inhibition; P26358; DNMT1 molecular beacon, Hinp1I cleavage, fluorescence; inhibition (reported as % activation of signal), % at 10 µM; 360,000 tested, 0.83% active; AID 588458; in the data active = inhibition above about 50%
# LMPTP block: blocks human LMPTP phosphatase. P24666. recombinant LMPTP-A, OMFP fluorogenic substrate, fluorescence intensity. inhibition, % at 20 µM. 360,000 tested, 0.22% active;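 active = compounds that cut the enzyme signal by at least half of the control window in the single-dose screen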
# Target sequence (P24666 whole entry, looked up): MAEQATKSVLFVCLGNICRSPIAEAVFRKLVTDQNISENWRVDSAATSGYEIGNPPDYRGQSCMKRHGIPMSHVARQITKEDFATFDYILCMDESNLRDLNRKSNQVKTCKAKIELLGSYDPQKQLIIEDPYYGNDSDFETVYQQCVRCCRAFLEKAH
#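 Assay system: LMPTP-A enzyme. Input: 0.625 nM LMPTP-A final. Probe or stimulus: 400 µM OMFP. Compound dosing: single 20 µM dose. Schedule: 50 min dark incubation at room temperature. Detection: fluorescence intensity of OMFP turnover product. Read-out: percent inhibition versus substrate-only and uninhibited controls. Benchmarks: no-enzyme low control, uninhibited high control.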
# Scp1 inh: inhibitors of human Scp-1 phosphatase | Recombinant Scp1, phosphopeptide, malachite green phosphate absorbance | Q9GZU7 | 340,000 tested, 0.88% active | AID 493091 | inhibition, % at 20 µM;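 active = inhibition above about 50% at 20 µM, limit read from the data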
# Target sequence (Q9GZU7 76-261 limits assumed): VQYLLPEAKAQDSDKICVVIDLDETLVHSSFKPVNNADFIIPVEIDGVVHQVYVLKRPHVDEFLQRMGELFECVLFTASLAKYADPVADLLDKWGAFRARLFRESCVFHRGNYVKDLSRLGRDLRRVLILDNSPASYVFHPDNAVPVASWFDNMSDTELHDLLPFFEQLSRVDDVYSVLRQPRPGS
#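 Incubation: 45 min enzyme reaction at room temperature / System: truncated SCP-1 phosphatase (76-261aa) / Reagent: Phospho 17-mer peptide substrate / Buffer or medium: Acidic Tris acetate buffer with magnesium and detergent / Signal: absorbance at 630 nm / Doses: one concentration, 20 µM, with 1.0% DMSO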
# STEP inh: inhibitors of human striatal-enriched phosphatase STEP; recombinant STEP, OMFP fluorogenic substrate, fluorescence; inhibition, % at 20 µM; 360,000 tested, 0.25% active; P54829; AID 588621;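 active = inhibition at 20 µM, scaled per plate between control wells, above about 37%, limit read from the data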
#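 medium = Bis-Tris buffer pH 6.0, 2.5 mM DTT, 0.005% Tween 20 | test system = STEP (striatal-enriched tyrosine phosphatase) enzyme, cell-free | measure = normalized % inhibition | compound dosing = 20 µM, 1% DMSO | also added = 25 µM OMFP | schedule = reaction 20 min, ambient temperature | measured by = fluorescence read at 480 nm ex / 540 nm em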
# A number is an active result; n = inactive; x = not tested or not shown. In the library only some 1.7% were active in any assay of this set; here they are far more common.
SMILES,SUMO1-SIM PPI,DNMT1 block,LMPTP block,Scp1 inh,STEP inh
CCN1/C(=C/c2ccc3cc(C)ccc3[n+]2CC)Sc2cc(C)ccc21,n,n,50,n,n
CC1C(=O)N(Cc2cn(Cc3ccco3)nn2)CCS(=O)(=O)N1Cc1ccc(-c2cccnc2)cc1 (stereo not drawn),n,n,54,x,n
CCCc1cc(=O)n2[nH]c(C)c(-c3ccc(OC)cc3)c2n1,n,n,n,n,n
COc1ccc(/C(C)=N/Nc2ccccc2Cl)c(O)c1,58.2,n,n,n,n
O=C(CN1C(=O)/C(=C/c2ccco2)SC1=S)Nc1ccc(C(=O)O)c(O)c1,78,95,n,n,64
O=C(CCCN1C(=O)C(=Cc2ccc3c(c2)OCO3)SC1=S)Nc1ccc(C(=O)O)c(O)c1,n,n,52,x,n
C[C@H]1CCCCO[C@H](CN(C)S(=O)(=O)c2cn(C)cn2)[C@@H](C)CN([C@@H](C)CO)C(=O)c2cc(NS(=O)(=O)c3ccccc3)ccc2O1,n,n,n,x,n
Cc1cc(C)cc(C(=O)Oc2cc(C)[nH]c(=O)c2[N+](=O)[O-])c1,n,n,n,n,n
CCOC(=O)C1=C(C)N=c2sc(=Cc3ccc(OCC(=O)O)cc3)c(=O)n2C1c1ccc(SC)cc1 (stereo not drawn),107,89,65,x,94
COc1cc(OC)c(/C=N/N2CCN(c3ccccc3OC)CC2)c(OC)c1,n,n,n,n,n
CCN(CC)c1ccc2c(-c3ccc(S(=O)(=O)O)cc3S(=O)(=O)[O-])c3ccc(=[N+](CC)CC)cc-3oc2c1,n,n,n,76.7,n
OCCNNC(=S)NC1CC2C=CC1C2 (stereo not drawn),n,n,n,n,n
Cc1nnc(SC(C)C(=O)NC2CCCCC2)[nH]c1=O (stereo not drawn),n,n,n,n,n
CS(=O)(=O)c1ccc(C(=O)OC2CCOC2=O)cc1[N+](=O)[O-] (stereo not drawn),n,68,n,n,n
O=C(O)C(O)c1ccco1 (stereo not drawn),n,91.9,n,77.3,53.1
Nc1c(C(=O)NCc2ccc(F)cc2)c2nc3ccccc3nc2n1CCCN1CCOCC1,n,n,n,n,n
COc1ccc(CN2CCN(C(=O)c3ccc(S(=O)(=O)NCc4ccco4)cc3)CC2)cc1,n,n,n,n,n
CC(=O)Nc1ccc(C=NNc2nnc(NN=Cc3ccc(NC(C)=O)cc3)c3ccccc23)cc1,39.5,n,n,n,n
COc1ccc(Cc2nnc(NC(=O)Cc3cccs3)s2)cc1OC,n,75.3,n,69.9,n
Cc1c(N=Nc2c(-c3ccc([N+](=O)[O-])cc3)[nH]n(C(N)=S)c2=O)cccc1[N+](=O)[O-],n,75.5,71.0,93.1,82.0
Cc1ccc(S(=O)(=O)/N=C2\C=C(Nc3cccc(C(=O)O)c3)C(=O)c3ccccc32)c(C)c1,n,n,n,n,n
CCc1cc(=O)oc2cc(C)c(CN3CCCCC3)c(O)c12,n,n,n,n,n
O=C(CCNS(=O)(=O)c1ccc(Br)cc1)NC1CCCCC1,n,n,n,n,n
Cc1nc2ccc(NC(=O)N3CCCCC3)cc2nc1C,n,n,n,n,n
Cc1ccc(S(=O)(=O)N2CCN(C(=O)Cc3ccc(S(=O)(=O)N4CCOCC4)s3)CC2)cc1,n,n,n,n,n
SMILES,SUMO1-SIM PPI,DNMT1 block,LMPTP block,Scp1 inh,STEP inh
Cc1ccc(S(=O)(=O)N(C(=O)c2ccncc2)c2ccc(OC(=O)c3ccncc3)c3ccccc23)c(C)c1,n,n,n,60,n
O=C(C[n+]1cccc2ccccc21)c1ccc(NC(=O)c2ccccc2)cc1,n,n,n,n,n
O=C(CCCc1ccncc1)c1ccccc1,n,n,n,n,n
C/C(=N/NC(=O)c1cc2ccccc2cc1O)C1C(=O)c2ccccc2C1=O,n,n,66,n,n
O=C(CSc1cccc[n+]1[O-])Nc1cccc(Oc2ccccc2)c1,n,n,n,n,n
CN(C)CCNC(=O)c1cccc2nc3cccc(F)c3nc12,n,55.1,n,n,n
CN(C)CCCNc1nc(-c2ccccc2)nc2ccccc12,n,n,n,n,n
Nc1ccc2nc(CCCCc3nc4ccccc4[nH]3)[nH]c2c1,n,n,n,n,n
CCOC(=O)N1CCC(NC(=O)c2cc3c(-c4ccc(Cl)cc4)nn(C)c3s2)CC1,73.1,n,n,n,n
COc1cc(/C=C2/C(=O)c3cccc([N+](=O)[O-])c3C2=O)c(Br)cc1O,n,n,n,69,n
